Measured values as given in ChEMBL document CHEMBL1124084, “Studies on scavengers of active oxygen species. 1. Synthesis and biological activity of 2-O-alkylascorbic acids” (J Med Chem, 1988).

Columns and labels:
Rattus norvegicus [1] = organism: Rattus norvegicus; experiment: Inhibition of lipid peroxidation was determined with rat brain tissue homogenates; assay type: functional
How it was run: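 Brains excised from male SD rats (12 weeks), exsanguinated under pentobarbital anesthesia; 5% homogenate in phosphate buffer pH 7.4 incubated with test drug 1 h at 37 °C; lipid peroxide quantified by thiobarbituric acid method.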

Rattus norvegicus [2] = organism: Rattus norvegicus; experiment: Antilipid peroxidation was determined; assay type: functional
How it was run: (§1)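 Rat brain lipid peroxidation: brains from male SD rats (12 weeks old), exsanguinated under pentobarbital anaesthesia, homogenized to 5% in phosphate buffer pH 7.4. Homogenate incubated with test drug at 37 °C for 1 h. Lipid peroxide quantified by the thiobarbituric acid method.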

Rattus norvegicus [3] = experiment: Effect of AOS scavenger on ventricular tachycardia (VT),arrhythmias induced by ischemia-reperfusion in anesthetized rat duration at 1 mg/kg; assay type: functional, Cardiac ventricle
Rattus norvegicus [4] = experiment: Effect of AOS scavenger on ventricular fibrillation (VF), arrhythmias induced by ischemia-reperfusion in anesthetized rat, frequency, times at 1 mg/kg; assay type: functional, Cardiac ventricle
Rattus norvegicus [5] = experiment: Effect of AOS scavenger on ventricular tachycardia (VT),arrhythmias induced by ischemia-reperfusion in anesthetized rat, frequency, times at 3 mg/kg; assay type: functional, Cardiac ventricle
Rattus norvegicus [6] = experiment: Effect of AOS scavenger on premeture ventricular complexes PVCs, arrhythmias induced by ischemia-reperfusion in anesthetized rat, duration at 3 mg/kg; assay type: functional, Cardiac ventricle
Rattus norvegicus [7] = experiment: Effect of AOS scavenger on premeture ventricular complexes PVCs, arrhythmias induced by ischemia-reperfusion in anesthetized rat, duration at 10 mg/kg; assay type: functional, Cardiac ventricle; details: 10 mg/kg
Rattus norvegicus [8] = experiment: Effect of AOS scavenger on ventricular tachycardia (VT),arrhythmias induced by ischemia-reperfusion in anesthetized rat, incidence at 10 mg/kg; 13/13; assay type: functional, Cardiac ventricle
Rattus norvegicus [9] = experiment: Effect of AOS scavenger on ventricular fibrillation (VF), arrhythmias induced by ischemia-reperfusion in anesthetized rat, frequency, times at 10 mg/kg; assay type: functional, Cardiac ventricle; details: 10 mg/kg
Rattus norvegicus [10] = experiment: Effect of AOS scavenger on ventricular fibrillation (VF),arrhythmias induced by ischemia-reperfusion in anesthetized rat, incidence at 3 mg/kg; 3/10; assay type: functional, Cardiac ventricle
Rattus norvegicus [11] = experiment: Effect of AOS scavenger on ventricular fibrillation (VF),arrhythmias induced by ischemia-reperfusion in anesthetized rat, duration at 10 mg/kg; assay type: functional, Cardiac ventricle
Rattus norvegicus [12] = experiment: Effect of AOS scavenger on ventricular tachycardia (VT),arrhythmias induced by ischemia-reperfusion in anesthetized rat, duration at 3 mg/kg; assay type: functional, Cardiac ventricle
Rattus norvegicus [13] = experiment: Effect of AOS scavenger on ventricular fibrillation (VF),arrhythmias induced by ischemia-reperfusion in anesthetized rat, incidence at 1 mg/kg; 5/14; assay type: functional, Cardiac ventricle
Rattus norvegicus [14] = experiment: Effect of AOS scavenger on ventricular fibrillation (VF),arrhythmias induced by ischemia-reperfusion in anesthetized rat, duration at 1 mg/kg; assay type: functional, Cardiac ventricle
Rattus norvegicus [15] = experiment: Effect of AOS scavenger on ventricular fibrillation (VF),arrhythmias induced by ischemia-reperfusion in anesthetized rat, duration at 3 mg/kg; assay type: functional, Cardiac ventricle
Rattus norvegicus [16] = experiment: Effect of AOS scavenger on ventricular tachycardia (VT), arrhythmias induced by ischemia-reperfusion in anesthetized rat, frequency, timesat 10 mg/kg; assay type: functional, Cardiac ventricle
Rattus norvegicus [17] = experiment: Effect of AOS scavenger on ventricular tachycardia (VT),arrhythmias induced by ischemia-reperfusion in anesthetized rat, incidence at 3 mg/kg; 10/10; assay type: functional, Cardiac ventricle
Rattus norvegicus [18] = experiment: Effect of AOS scavenger on ventricular tachycardia (VT),arrhythmias induced by ischemia-reperfusion in anesthetized rat, duration at 10 mg/kg; assay type: functional, Cardiac ventricle; details: 10 mg/kg
Rattus norvegicus [19] = experiment: Effect of AOS scavenger on ventricular tachycardia (VT),arrhythmias induced by ischemia-reperfusion in anesthetized rat, frequency, times at 1 mg/kg; assay type: functional, Cardiac ventricle
Rattus norvegicus [20] = experiment: Effect of AOS scavenger on ventricular fibrillation (VF),arrhythmias induced by ischemia-reperfusion in anesthetized rat, incidence at 10 mg/kg; 4/13; assay type: functional, Cardiac ventricle
Rattus norvegicus [21] = experiment: Effect of AOS scavenger on ventricular fibrillation (VF), arrhythmias induced by ischemia-reperfusion in anesthetized rat, frequency, timesat 3 mg/kg; assay type: functional, Cardiac ventricle
Rattus norvegicus [22] = experiment: Effect of AOS scavenger on premeture ventricular complexes PVCs, arrhythmias induced by ischemia-reperfusion in anesthetized rat, duration at 1 mg/kg; assay type: functional, Cardiac ventricle
[23] = Reducing activity determined by the use of stable radical alpha,alpha-di-phenyl-beta-picrylhydrazyl (DPPH); parameters: concentration or dose not given beside the values
Rattus norvegicus [24] = organism: Rattus norvegicus; experiment: Antilipid peroxidation was measured at 10e-5 M concentration; assay type: functional; how it was run: as §1
Rattus norvegicus [25] = experiment: Effect of AOS scavenger on ventricular tachycardia (VT), arrhythmias induced by ischemia-reperfusion in anesthetized rat, incidence at 100 mg/kg; 7/10; assay type: functional, Cardiac ventricle
Rattus norvegicus [26] = experiment: Effect of AOS scavenger on ventricular fibrillation (VF), arrhythmias induced by ischemia-reperfusion in anesthetized rat, duration at 100 mg/kg; assay type: functional, Cardiac ventricle
Rattus norvegicus [27] = experiment: Effect of AOS scavenger on ventricular fibrillation (VF), arrhythmias induced by ischemia-reperfusion in anesthetized rat, incidence at 100 mg/kg; 4/10; assay type: functional, Cardiac ventricle
Rattus norvegicus [28] = experiment: Effect of AOS scavenger on premeture ventricular complexes PVCs, arrhythmias induced by ischemia-reperfusion in anesthetized rat, frequency per minute at 100 mg/kg
Rattus norvegicus [29] = experiment: Effect of AOS scavenger on ventricular tachycardia (VT), arrhythmias induced by ischemia-reperfusion in anesthetized rat, duration at 100 mg/kg; assay type: functional, Cardiac ventricle
Rattus norvegicus [30] = experiment: Effect of AOS scavenger on ventricular fibrillation (VF), arrhythmias induced by ischemia-reperfusion in anesthetized rat, frequency, times at 100 mg/kg; assay type: functional, Cardiac ventricle
Rattus norvegicus [31] = experiment: Effect of AOS scavenger on ventricular tachycardia (VT), arrhythmias induced by ischemia-reperfusion in anesthetized rat, frequency, times at 100 mg/kg; assay type: functional, Cardiac ventricle

CCCCCCCCCCCCCOC1=C(O)OC(C(O)CO)C1=O (stereo not given)
IC50 (Rattus norvegicus [1]): 7.4 µM
Antilipid peroxidation (Rattus norvegicus [2]): 57.4%

CCCCCCCCCCCCCCCCCCOC1=C(O)[C@@H](C(O)CO)OC1=O (stereo in doubt; 5k) [listing 1 of 2 here]
Duration (Rattus norvegicus [3]): 11.4 s
Frequency (Rattus norvegicus [4]): <1.1
Frequency (Rattus norvegicus [5]): 4
IC50 (Rattus norvegicus [1]): 4.3 µM
Activity (Rattus norvegicus [6]): <4.5 min
Activity (Rattus norvegicus [7]): 12 min
Incidence (Rattus norvegicus [8]): 13 N
Frequency (Rattus norvegicus [9]): <0.5
Incidence (Rattus norvegicus [10]): 3 N
Duration (Rattus norvegicus [11]): 0.5 s
Duration (Rattus norvegicus [12]): <6.9 s
Incidence (Rattus norvegicus [13]): 5
Duration (Rattus norvegicus [14]): <4.1 s
Duration (Rattus norvegicus [15]): <1.5 s
Frequency (Rattus norvegicus [16]): 5.2
Incidence (Rattus norvegicus [17]): 10 N
Duration (Rattus norvegicus [18]): 12 s
Frequency (Rattus norvegicus [19]): 4.3
Incidence (Rattus norvegicus [20]): 4 N
Frequency (Rattus norvegicus [21]): <0.7
Activity (Rattus norvegicus [22]): 3.4 min

CCCCCCCCCCCCCCCCCCOC1=C(O)[C@@H](C(O)CO)OC1=O (stereo in doubt; 5k) [listing 2 of 2 here]
Reducing activity [23]: 95.4%
Antilipid peroxidation (Rattus norvegicus [2]): 65.9%

CCCCCCCCCOC1=C(O)OC(C(O)CO)C1=O (stereo not given)
IC50 (Rattus norvegicus [1]): 27 µM
Antilipid peroxidation (Rattus norvegicus [2]): 22.4%

CCCCCCCCCCCCCCCCOC1=C(O)OC(C(O)CO)C1=O (stereo not given)
IC50 (Rattus norvegicus [1]): 6.8 µM
Antilipid peroxidation (Rattus norvegicus [2]): 56.1%

CCCCCCCCCCCCCCCCCCOC1=C(OC)C(C(O)CO)OC1=O (stereo not given)
Antilipid peroxidation (Rattus norvegicus [24]): 12.5%

CCCCCCCCCCCCCCCCCCCCCOC1=C(O)OC(C(O)CO)C1=O (stereo not given)
IC50 (Rattus norvegicus [1]): 11 µM
Reducing activity [23]: 94.3%
Antilipid peroxidation (Rattus norvegicus [2]): 30.6%

CCCCCCCCCCCCCCCCCCCCOC1=C(O)OC(C(O)CO)C1=O (stereo not given)
IC50 (Rattus norvegicus [1]): 4.7 µM
Reducing activity [23]: 95.3%
Antilipid peroxidation (Rattus norvegicus [2]): 75.8%

CCCCCCCCCCCCCCCCCCOC1=C(O)O/C(=C\CO)C1=O
IC50 (Rattus norvegicus [1]): 8.5 µM
Antilipid peroxidation (Rattus norvegicus [24]): 53.5%

OC[C@@H](O)[C@@H](O)[C@H](O)[C@H](O)CO [MANNITOL]
Incidence (Rattus norvegicus [25]): 7 N
Duration (Rattus norvegicus [26]): 1.3 s
Incidence (Rattus norvegicus [27]): 4 N
Activity (Rattus norvegicus [28]): 4.8 min⁻¹
Duration (Rattus norvegicus [29]): 7.7 s
Frequency (Rattus norvegicus [30]): 0.8
Frequency (Rattus norvegicus [31]): 2.7

CCCCCCCCCCCCCCCCCCOC1=C(O)OC(C(O)COC(C)=O)C1=O (stereo not given)
IC50 (Rattus norvegicus [1]): 4.2 µM
Antilipid peroxidation (Rattus norvegicus [24]): 76.3%

CCCCCCCCCCCCCCCCCCOC1=C(O)OC(CCO)C1=O (stereo not given)
IC50 (Rattus norvegicus [1]): 6.8 µM
Reducing activity [23]: 93.9%
Antilipid peroxidation (Rattus norvegicus [2]): 52%
